The test system of series [1] is healthy adult men. Nature of the series: Adverse events. The series is classed as in vivo, human. As to conditions: 8-day twice-daily instillation. The procedure, abridged: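 Healthy adult men, 3 × 3 crossover: three 8-day phases separated by drug-free intervals of at least 5 days. One drop of test eye drop was given in both eyes twice daily (09:00, 21:00), with morning dose only on day 8. Subjects were inpatients from day −1 to day 9. AEs and ADRs were tallied as number and percentage of subjects.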

Series [2] deals with healthy volunteers. As to conditions: cited from earlier work; for pupil diameter after single instillation: healthy subjects, ref 37 (Lee et al.).
The subject of series [3] is healthy adults and patients with glaucoma. As to conditions: cited from earlier work.
The subject of series [4] is palpebral and bulbar conjunctivae. Nature of the series: Palpebral and bulbar conjunctival hyperemia grading by slit lamp microscope. It counts as in vivo, human. As to conditions: day 1, score – = 0, + = 1, 2+ = 2, 3+ = 3; for palpebral conjunctival hyperemia mean ± SD grade score: administration phase 1. The procedure, abridged:
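Conjunctival hyperemia was graded: – no or physiologic findings; + several vasodilatations; 2+ multiple or limbal vasodilatation; 3+ whole conjunctiva. Change from baseline per phase was averaged over both eyes and analysed by marginal model, n = 17–18.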

Series [5] relates to corneal endothelial cells. The series is classed as in vivo, human. The settings on record: after instillation, days 1 and 8; none developed grade 3.

Structures can show the parent of a compound that is named as a salt.

Turning to `C[C@H]1CNCCCN1S(=O)(=O)c1cccc2cncc(F)c12` [ripasudil, ripasudil hydrochloride hydrate], in series [1], the “subjects with ADRs” value came to 100.0%, the “subjects with AEs” value worked out at 100.0%, the “subjects with conjunctival hyperemia as ADR” value turned out to be 100.0% and the “subjects with conjunctival hyperemia as AE” value stood at 100.0%. Besides, the “pupil diameter after single instillation” value in series [2] was “no change in pupil diameter”. In addition, in series [3], the “time of peak of transient conjunctival hyperemia after instillation” value was 5 to 15 min. Also, the “palpebral conjunctival hyperemia mean ± SD grade score” value in series [4] (15 min post-instillation) was determined as 1.4 ± 0.6. Besides, in series [4] (1 h post-instillation), the “palpebral conjunctival hyperemia mean ± SD grade score” value amounted to 0.9 ± 0.7 and the “bulbar conjunctival hyperemia mean ± SD grade score” value was 0.9 ± 0.5. Further, the “morphologic changes in corneal endothelial cells (grade)” value in series [5] is given as “grade 1 or 2”.
`Brc1c(NC2=NCCN2)ccc2nccnc12` [brimonidine, brimonidine tartrate]: in series [1], the “subjects with ADRs” value is 58.8%, the “subjects with AEs” value was 70.6%, the “subjects with conjunctival hyperemia as ADR” value is reported as 47.1% and the “subjects with conjunctival hyperemia as AE” value is given as 58.8%. Moreover, the “pupil diameter after single instillation” value in series [2] is “significantly decreased”. Also, the effect on pupil result in series [2] (healthy volunteers) was “moderate miotic effect”. For the same compound, the “morphologic changes in corneal endothelial cells (grade)” value in series [5] is recorded as “No morphologic changes”.

(Values after PMC10329961 (Advances in Therapy, 2023).)
